Activity calls are given as the source filed them. The rule behind the calls is not given here.
Tests used:
Influenza A virus [1] = assay: Antiviral activity against recombinant Influenza A/WSN/33 (H1N1) virus infected in BALB/c mouse assessed as survival of mouse at 90 mg/kg, im administered as single dose; type: functional, organism-based; set-up: dose 90 mg/kg; settings: A/WSN/1933(H1N1)
In short: (§1)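 Male BALB/c mice, 6–8 weeks old and 20–25 g, were randomized by weight, 4 per cage, in groups of 12. Drug at 50 mg/ml in saline buffered to pH 3.0 was given by IM hip injection, first dose 1 h before challenge. Mice were infected intranasally under isoflurane with 8 × 10^3 PFU of cell-grown recombinant virus in 30 μl PBS. Mortality was recorded daily for 14 days.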

Mus musculus [2] = assay: Toxicity against recombinant Influenza A/WSN/33 (H1N1) virus infected BALB/c mouse assessed as weight loss at 45 mg/kg, im administered as single dose and measured after 14 days; type: organism-based; set-up: dose 45 mg/kg, route intramuscular; settings: in vivo, 336 h
In short: (§2)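 Male BALB/c mice, groups of 12, received IM drug at 50 mg/ml in pH 3.0 buffered saline, starting 1 h before intranasal infection with 8 × 10^3 PFU of recombinant virus. Body weight was monitored daily for 14 days. Mean weight loss was compared across regimens by one-way ANOVA, with uninfected PBS-treated mice as reference.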

[3] = molecular target: Neuraminidase (Influenza A virus (strain A/Wilson-Smith/1933 H1N1) (Influenza A virus(strain A/WS/1933 H1N1))) (UniProt P03470); settings: Influenza A virus (A/WSN/1933(H1N1)); 2 to 20 mg/kg
Chain of Neuraminidase (Influenza A virus (strain A/Wilson-Smith/1933 H1N1) (Influenza A virus(strain A/WS/1933 H1N1))) (P03470 whole entry): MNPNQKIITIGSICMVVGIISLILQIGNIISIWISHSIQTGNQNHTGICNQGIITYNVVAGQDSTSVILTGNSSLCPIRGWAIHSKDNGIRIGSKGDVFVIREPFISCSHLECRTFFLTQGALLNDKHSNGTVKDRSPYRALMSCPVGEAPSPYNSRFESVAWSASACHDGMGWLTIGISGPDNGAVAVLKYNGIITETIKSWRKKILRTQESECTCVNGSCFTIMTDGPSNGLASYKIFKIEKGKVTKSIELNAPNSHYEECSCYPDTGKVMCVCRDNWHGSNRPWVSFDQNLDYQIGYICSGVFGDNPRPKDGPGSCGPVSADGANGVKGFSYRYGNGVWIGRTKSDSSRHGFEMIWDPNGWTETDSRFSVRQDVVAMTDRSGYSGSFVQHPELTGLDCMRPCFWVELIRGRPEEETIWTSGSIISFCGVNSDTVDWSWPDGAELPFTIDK

Mus musculus [4] = assay: Toxicity against BALB/c mouse assessed as weight loss in mouse at 45 mg/kg, im once daily for 5 days measured after 14 days; type: organism-based; set-up: dose 45 mg/kg, route intramuscular; settings: in vivo, 336 h
In short: (§3)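 Uninfected male BALB/c mice, 6 per group, received IM drug at 45 mg/kg once daily for 5 days, dissolved at 50 mg/ml in pH 3.0 buffered saline, or PBS. Body weight and mortality were monitored daily for 14 days.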

Influenza A virus [5] = assay: Antiviral activity against recombinant Influenza A/WSN/33 (H1N1) virus infected in BALB/c mouse assessed as survival of mouse at 45 mg/kg, im once daily for 5 days; type: functional, organism-based; set-up: dose 45 mg/kg; settings: A/WSN/1933(H1N1); in short: as §1
Influenza A virus [6] = assay: Antiviral activity against recombinant Influenza A/WSN/33 (H1N1) virus infected in BALB/c mouse assessed as survival of mouse at 45 mg/kg, im administered as single dose; type: functional, organism-based; set-up: dose 45 mg/kg; settings: A/WSN/1933(H1N1); in short: as §1
Influenza A virus [7] = assay: Antiviral activity against Influenza A/WSN/33 (H1N1) virus infected in mouse assessed as survival rate at 10 mg/kg, po administered 4 days before viral challenge; type: functional; settings: A/WSN/1933(H1N1)
Mus musculus [8] = assay: Toxicity against BALB/c mouse assessed as mortality at 45 mg/kg, im once daily for 5 days measured after 14 days; type: organism-based; set-up: dose 45 mg/kg, route intramuscular; settings: in vivo, 336 h; in short: as §3
[9] = Cmax in mouse at 30 mg/kg, im administered as single dose and measured after 24 hrs; type: ADME, organism-based; set-up: dose 30 mg/kg, route intramuscular; settings: in vivo
Mus musculus [10] = assay: Toxicity against recombinant Influenza A/WSN/33 (H1N1) virus infected BALB/c mouse assessed as weight loss at 90 mg/kg, im administered as single dose and measured after 14 days; type: organism-based; set-up: dose 90 mg/kg, route intramuscular; settings: in vivo, 336 h; in short: as §2
[11] = molecular target: Neuraminidase (Influenza A virus (strain A/Wilson-Smith/1933 H1N1) (Influenza A virus(strain A/WS/1933 H1N1))) (UniProt P03470); settings: Influenza A virus (A/WSN/1933(H1N1)); 10 mg/kg
Mus musculus [12] = assay: Toxicity against recombinant Influenza A/WSN/33 (H1N1) virus infected BALB/c mouse assessed as weight loss at 45 mg/kg, im once daily for 5 days measured after 14 days; type: organism-based; set-up: dose 45 mg/kg, route intramuscular; settings: in vivo, 336 h; in short: as §2
Influenza A virus [13] = assay: Antiviral activity against Influenza A/WSN/33 (H1N1) virus infected in mouse assessed as survival rate at 10 mg/kg, im administered 4 days before viral challenge; type: functional; settings: A/WSN/1933(H1N1), route intramuscular
[14] = Cmax in mouse at 30 mg/kg, im administered as single dose and measured after 30 mins; type: ADME, organism-based; set-up: dose 30 mg/kg, route intramuscular; settings: in vivo

## CCC(CC)[C@H](NC(C)=O)[C@@H]1[C@H](O)[C@@H](C(=O)O)C[C@H]1NC(=N)N [PERAMIVIR ANHYDROUS]
Influenza A virus [1]
  Activity: Active
Mus musculus [2]
  Activity: Non-toxic
[3]
  T1/2: 1.25 h
Mus musculus [4]
  Activity: Non-toxic
Influenza A virus [5]
  Activity: Active
Influenza A virus [6]
  Activity: Active
Influenza A virus [7]
  survival at 10 mg/kg: 50%
Mus musculus [8]
  Activity: Non-toxic
[9]
  Cmax: 29.3 ng/mL
Mus musculus [10]
  Activity: Non-toxic
[11]
  T1/2: > 24 h
Mus musculus [12]
  Activity: Non-toxic
Influenza A virus [13]
  survival at 10 mg/kg: 100%
[14]
  Cmax: 17700 ng/mL

From ChEMBL document CHEMBL1275600, “Prophylactic activity of intramuscular peramivir in mice infected with a recombinant influenza A/WSN/33 (H1N1) virus containing the H274Y neuraminidase mutation” (Antimicrob Agents Chemother, 2010)
